Data on six compounds can be found in ChEMBL document CHEMBL3045815, “The cruciferous phytoalexins rapalexin A, brussalexin A and erucalexin: chemistry and metabolism in Leptosphaeria maculans” (Bioorg Med Chem, 2012).

A short description of data set [1]: Half life in water. It is filed as physicochemical.
Data set [2] can be described thus: Half life in potato dextrose agar medium. It is filed as physicochemical.
Data set [3] concerns Plenodomus lingam. Kind of data set: Antifungal activity against Leptosphaeria maculans assessed as mycelial radial growth inhibition on potato dextrose agar at 0.10 mM relative to control. The class given is functional. In outline:
(§1)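 Mycelial radial growth on PDA. L. maculans isolates BJ-125 or UAMH-9410 were grown on V8 agar for 14 days at 23 °C under constant light. Wells with PDA containing test compound (0.50, 0.20 or 0.10 mM) or control, each with 1% CH3CN, were inoculated centrally with inverted 4 mm plugs from 7-day-old V8 plates. Growth after 5 days under constant light gave % inhibition = 100 − (amended/control growth × 100); ± SD.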

Data set [4] concerns Plenodomus lingam. Kind of data set: Antifungal activity against Leptosphaeria maculans assessed as mycelial radial growth inhibition on potato dextrose agar at 0.20 mM relative to control. It is filed as functional. In short, it runs like this:
as §1

In data set [5] the test system is Plenodomus lingam. Kind of data set: Antifungal activity against Leptosphaeria maculans assessed as mycelial radial growth inhibition on potato dextrose agar at 0.50 mM relative to control. It is filed as functional. In outline: as §1
Data set [6] in a line: Half life in Leptosphaeria maculans. Particulars: plenodomus lingam. The class given is ADME, organism-based. In short, it runs like this: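 Minimal medium inoculated with L. maculans BJ-125 spores was shaken at 120 rpm and 23 °C under constant light. After 2 days, compound was added in CH3CN (0.10 mM final); uninoculated medium served as control. Samples were taken immediately and at intervals up to 72–96 h, then frozen or extracted with EtOAc. Extracts were concentrated, taken up in CH3CN and analysed by HPLC.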

SMILES strings stand for the structures.

By half-life is commonly meant how long it takes for the measured level to halve. Lower therefore signals fast loss. Broadly, the inhibition is the percentage by which the read-out fell short of the control. On to `CNC(=S)SCc1c[nH]c2ccccc12`, for which the half-life was 20 h in data set [1] and 24 h in data set [2]. Also, in the data set on Plenodomus lingam [3], the inhibition at 100 µM worked out at 17%. For the same compound, the inhibition at 200 µM in the data set on Plenodomus lingam [4] worked out at 35%. Besides, the inhibition at 500 µM with Plenodomus lingam [5] stood at 61%.

Regarding `CON1c2ccccc2C(O)C12CN=C(SC)S2` (mixture of isomers) [DIHYDROERUCALEXIN], the inhibition at 100 µM in the data set on Plenodomus lingam [3] came out at 7%. Moreover, the inhibition at 200 µM in the data set with Plenodomus lingam [4] is 13%. Moreover, the inhibition at 500 µM in the data set on Plenodomus lingam [5] was 23%.

For the compound `CON1c2ccccc2C(=O)C12CN=C(SC)S2` (racemic) [RAC-ERUCALEXIN], in data set [6], the half-life is below 6 h. In addition, in the data set on Plenodomus lingam [3], the inhibition at 100 µM is 6%. Also, in the data set with Plenodomus lingam [4], the inhibition at 200 µM worked out at 17%. Besides, in the data set on Plenodomus lingam [5], the inhibition at 500 µM came out at 40%.

For the compound `C=CCNC(=O)SCc1c[nH]c2ccccc12` [BRUSSALEXIN A], the figures for the half-life in data set [1] and in data set [2] were 48 h and 15 h, respectively. Moreover, in the data set on Plenodomus lingam [3], the inhibition at 100 µM was found to be 7%. Also, the inhibition at 200 µM with Plenodomus lingam [4] was determined as 25%. Also, the inhibition at 500 µM in the data set on Plenodomus lingam [5] came out at 43%.

With `OCc1c[nH]c2ccccc12` [INDOLE-3-CARBINOL], in data set [1], the half-life is above 72 h. The inhibition at 100 µM with Plenodomus lingam [3] worked out at 19%. Also, the inhibition at 200 µM in the data set with Plenodomus lingam [4] amounted to 27%. Further, in the data set on Plenodomus lingam [5], the inhibition at 500 µM amounted to 52%.

Turning to `COc1cccc2[nH]cc(N=C=S)c12` [RAPALEXIN A], the inhibition at 100 µM in the data set on Plenodomus lingam [3] came to 21%. Moreover, the inhibition at 200 µM in the data set with Plenodomus lingam [4] amounted to 53%. In addition, the inhibition at 500 µM in the data set with Plenodomus lingam [5] amounted to 100%.
